Source: ChEMBL document CHEMBL4033790, “Design and Synthesis of Novel Deuterated Ligands Functionally Selective for the γ-Aminobutyric Acid Type A Receptor (GABAAR) α6 Subtype with Improved Metabolic Stability and Enhanced Bioavailability” (J Med Chem, 2018)
In brackets after ≈: the same amount, converted by molar mass. Activity calls are given as the source filed them. No cut-off for these calls is given here.

Key:
[1] = Metabolic stability in human liver microsomes assessed as parent compound remaining at 10 uM after 60 mins by LC-MS analysis; assay type: ADME, microsome; settings: read-out: Stability
Outline: (§1)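 The 60 min samples of the microsomal incubation (10 μM compound, human or mouse liver microsomes at 0.5 mg/mL, NADPH regenerating system, 37 °C) were analysed by LC-MS. Detection used SIM mode with dual ESI/APCI ionization, calibrated to the retention times and masses of the parent and its O-demethylated metabolites. Peak intensities were measured.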

[2] = Metabolic stability in mouse liver microsomes assessed as parent compound remaining at 10 uM after 60 mins by LC-MS analysis; assay type: ADME, microsome; settings: read-out: Stability; outline: as §1
[3] = Aqueous solubility of the compound in DI water at pH 7 after 2 hrs by LC-MS analysis; assay type: physicochemical; settings: buffer, pH 7, 2 h
Outline: (§2)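 10 mg compound dissolved in 2 mL DMAC; 10 μL of this added to 2 mL DI water (pH 7, sonicated) or 2 mL 0.01 M aq HCl (pH 2), held 2 h at 37 °C. Filtered through 0.45 micron filter, then quantified by LC-MS in SIM mode against calibration curves of standards in DMAC (n = 5); n=3.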

[4] = Solubility of the compound in 0.01M HCl at pH 2 after 2 hrs by LC-MS analysis; assay type: physicochemical; settings: buffer, pH 2, 2 h; outline: as §2
[5] = target: Muscarinic acetylcholine receptor M4 (Homo sapiens) (UniProt P08173); assay: Displacement of [3H]-QNB from human recombinant M4 receptor expressed in HEK293 cells at 10 uM after 60 to 90 mins by scintillation counting; assay type: cell-based
Muscarinic acetylcholine receptor M4 (Homo sapiens), sequence (P08173 whole entry): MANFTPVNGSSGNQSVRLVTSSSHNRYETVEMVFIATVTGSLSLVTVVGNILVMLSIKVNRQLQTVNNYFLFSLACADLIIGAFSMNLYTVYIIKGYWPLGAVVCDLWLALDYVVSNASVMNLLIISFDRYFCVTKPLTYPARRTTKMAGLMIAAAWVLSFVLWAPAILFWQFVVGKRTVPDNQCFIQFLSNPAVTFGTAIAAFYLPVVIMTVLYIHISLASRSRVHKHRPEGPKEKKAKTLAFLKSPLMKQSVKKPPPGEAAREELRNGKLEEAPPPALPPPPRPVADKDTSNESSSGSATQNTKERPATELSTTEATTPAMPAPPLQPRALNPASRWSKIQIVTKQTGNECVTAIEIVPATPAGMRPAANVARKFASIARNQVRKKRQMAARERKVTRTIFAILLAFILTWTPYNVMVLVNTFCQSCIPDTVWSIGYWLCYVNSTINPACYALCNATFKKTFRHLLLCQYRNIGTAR
Outline: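 Primary single-concentration radioligand displacement screen run by the NIMH Psychoactive Drug Screening Program across a 46-target panel that includes hERG. The read-out is percent inhibition of specific radioligand binding. Any compound displacing more than 50% of radioligand went on to secondary binding assays to determine Ki.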

Mus musculus = assay: Neurotoxicity in Swiss Webster mouse assessed as induction of motor impairment at 40 mg/kg administered via oral gavage measured after 10 to 60 mins by rotarod method; assay type: toxicity, organism-based; settings: in vivo
Outline: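 Female mice were given a single oral gavage dose of 40 mg/kg, either in 50% PBS/40% propylene glycol/10% DMSO or, for poorly soluble compounds, in 2% polyethylene glycol plus 2.5% hydroxymethyl cellulose. Rotarod performance was tested 10, 30 and 60 min after dosing, with diazepam 5 mg/kg as positive control.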

[6] = target: GABA-A receptor; alpha-6/beta-3/gamma-2 (Homo sapiens) (UniProt P18507+P28472+Q16445); assay: Positive allosteric modulation of GABA-A receptor alpha6beta3gamma2 (unknown origin) expressed in Xenopus laevis oocytes assessed as potentiation of EC3 GABA induced currents up to 10 uM at -60 mV holding potential by electrophysiological method; assay type: cell-based; settings: tested as the 2H-labelled form
Outline: (§3)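 Stage 5–6 defolliculated Xenopus oocytes were injected with 2.5 ng total mRNA per oocyte: α1, α2, α3 or α5 with β3 and γ2 at 1:1:5, and α4 or α6 with β3 and γ2 at 3:1:5. Oocytes were kept ≥36 h at 18 °C in NDE medium before recording. Compounds were co-applied with GABA titrated to EC3-5 for each oocyte. Curves were fitted with the Hill equation; mean ± SEM from ≥3 oocytes across two batches.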

[7] = target: GABA-A receptor; alpha-1/beta-3/gamma-2 (Homo sapiens) (UniProt P14867+P18507+P28472); assay: Positive allosteric modulation of GABA-A receptor alpha1beta3gamma2 (unknown origin) expressed in Xenopus laevis oocytes assessed as potentiation of EC3 GABA induced currents up to 100 uM at -60 mV holding potential by electrophysiological method relative to GABA; assay type: cell-based; settings: tested as the 2H-labelled form; outline: as §3
[8] = target: GABA-A receptor; alpha-2/beta-3/gamma-2 (Homo sapiens) (UniProt P18507+P28472+P47869); assay: Positive allosteric modulation of GABA-A receptor alpha2beta3gamma2 (unknown origin) expressed in Xenopus laevis oocytes assessed as potentiation of EC3 GABA induced currents up to 100 uM at -60 mV holding potential by electrophysiological method relative to GABA; assay type: cell-based; settings: tested as the 2H-labelled form; outline: as §3
[9] = target: GABA-A receptor; alpha-3/beta-3/gamma-2 (Homo sapiens) (UniProt P18507+P28472+P34903); assay: Positive allosteric modulation of GABA-A receptor alpha3beta3gamma2 (unknown origin) expressed in Xenopus laevis oocytes assessed as potentiation of EC3 GABA induced currents up to 100 uM at -60 mV holding potential by electrophysiological method relative to GABA; assay type: cell-based; settings: tested as the 2H-labelled form; outline: as §3
[10] = target: GABA A receptor alpha-4/beta-3/gamma-2 (Homo sapiens) (UniProt P18507+P28472+P48169); assay: Positive allosteric modulation of GABA-A receptor alpha4beta3gamma2 (unknown origin) expressed in Xenopus laevis oocytes assessed as potentiation of EC3 GABA induced currents up to 100 uM at -60 mV holding potential by electrophysiological method relative to GABA; assay type: cell-based; settings: tested as the 2H-labelled form; outline: as §3
[11] = target: GABA-A receptor; alpha-5/beta-3/gamma-2 (Homo sapiens) (UniProt P18507+P28472+P31644); assay: Positive allosteric modulation of GABA-A receptor alpha5beta3gamma2 (unknown origin) expressed in Xenopus laevis oocytes assessed as potentiation of EC3 GABA induced currents up to 100 uM at -60 mV holding potential by electrophysiological method relative to GABA; assay type: cell-based; settings: tested as the 2H-labelled form; outline: as §3
[12] = target: Voltage-gated inwardly rectifying potassium channel KCNH2 (Homo sapiens, UniProt Q12809); assay: Displacement of [3H]-dofetilide from human ERG expressed in HEK cell membranes at >10 uM after 60 to 90 mins by scintillation counting
Voltage-gated inwardly rectifying potassium channel KCNH2, sequence (Q12809 whole entry): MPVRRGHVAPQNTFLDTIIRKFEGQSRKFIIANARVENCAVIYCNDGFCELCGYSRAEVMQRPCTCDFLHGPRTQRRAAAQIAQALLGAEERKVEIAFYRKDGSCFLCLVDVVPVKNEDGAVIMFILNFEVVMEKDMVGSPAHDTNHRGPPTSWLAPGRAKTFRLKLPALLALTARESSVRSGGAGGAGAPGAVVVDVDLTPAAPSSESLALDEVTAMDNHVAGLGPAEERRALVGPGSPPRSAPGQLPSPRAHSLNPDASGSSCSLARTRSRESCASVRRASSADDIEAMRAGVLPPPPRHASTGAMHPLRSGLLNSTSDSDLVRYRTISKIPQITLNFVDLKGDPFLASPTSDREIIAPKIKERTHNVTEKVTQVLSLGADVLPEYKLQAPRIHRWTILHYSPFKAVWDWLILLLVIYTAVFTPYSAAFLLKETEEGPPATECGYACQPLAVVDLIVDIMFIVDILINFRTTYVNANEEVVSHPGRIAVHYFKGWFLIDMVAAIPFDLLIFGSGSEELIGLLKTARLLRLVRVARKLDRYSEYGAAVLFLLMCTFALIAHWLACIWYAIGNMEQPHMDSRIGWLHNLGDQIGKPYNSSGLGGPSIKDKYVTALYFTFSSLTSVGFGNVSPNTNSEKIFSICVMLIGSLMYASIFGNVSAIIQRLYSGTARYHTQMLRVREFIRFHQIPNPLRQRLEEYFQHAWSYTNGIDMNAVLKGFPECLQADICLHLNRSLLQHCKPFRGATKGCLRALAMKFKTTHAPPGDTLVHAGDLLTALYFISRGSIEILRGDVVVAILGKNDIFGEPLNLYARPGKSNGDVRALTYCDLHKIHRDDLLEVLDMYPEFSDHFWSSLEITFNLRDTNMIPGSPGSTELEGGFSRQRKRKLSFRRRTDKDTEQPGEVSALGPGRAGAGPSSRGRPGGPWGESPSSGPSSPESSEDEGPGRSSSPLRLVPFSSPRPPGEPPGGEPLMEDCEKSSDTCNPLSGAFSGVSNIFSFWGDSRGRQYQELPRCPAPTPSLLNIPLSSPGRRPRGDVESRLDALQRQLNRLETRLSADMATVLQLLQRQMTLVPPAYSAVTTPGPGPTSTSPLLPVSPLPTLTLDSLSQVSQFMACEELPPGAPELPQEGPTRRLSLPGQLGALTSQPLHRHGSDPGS

[13] = Drug level in mouse liver microsomes treated with 7-Bromo-2-(4-methoxy-d3-phenyl)-2,5-dihydro-3H-pyrazolo[4,3-c]quinolin-3-one after 60 mins by LC-MS analysis; assay type: ADME; settings: 1 h
[14] = Drug level in human liver microsomes treated with 7-Bromo-2-(4-methoxy-d3-phenyl)-2,5-dihydro-3H-pyrazolo[4,3-c]quinolin-3-one after 60 mins by LC-MS analysis; assay type: ADME; settings: 1 h

In the case of COc1ccc2c3nn(-c4ccc(OC)nc4)c(=O)c-3c[nH]c2c1, the remaining at 1 h, 10 µM [1] is reported as 92.8%, the remaining at 1 h, 10 µM [2] is reported as 74.8% and the solubility [3] is reported as 67.2 µM (≈ 21.7 µg/mL). The solubility [4] was 115.4 µM (≈ 37.2 µg/mL), the inhibition [5] was “Active” and the Activity (Mus musculus) was “Non-Toxic”. The Activity [6] was “Active”, the Activity [7] was “inactive” and the Activity [8] was “inactive”. For the same compound, the Activity [9] was “inactive”, the Activity [10] was “inactive” and the Activity [11] was “inactive”. For the same compound, the “inhibition (INH)” value [12] was “Not Active”.
With O=c1c2c[nH]c3cc(Br)ccc3c-2nn1-c1ccc(O)cc1 the Drug metabolism [13] was “Metabolite_Detected” and the Drug metabolism [14] was “Metabolite_Detected”.
